# Test results published in ChEMBL document CHEMBL4390648, “Chemical synthesis, crystal structure, versatile evaluation of their biological activities and molecular simulations of novel pyrithiobac derivatives” (Eur J Med Chem, 2019).
# Activity calls are given as the source filed them. No cut-off for these calls is given here.
# Columns and labels:
# [1] = tested on: Candida albicans; test: Inhibition of Candida albicans AHAS catalytic subunit at 10 uM using pyruvate as substrate measured after 30 mins by colorimetric method relative to control
# Outline: (§1)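 Colorimetric assay in 50 mM potassium phosphate pH 7.0 with 50 mM pyruvate, 1 mM thiamine diphosphate, 10 mM MgCl2 and 10 μM FAD. Incubated 30 min at 37 °C for plant AHAS and 30 °C for fungal AHAS. Acetolactate formed was then quantified.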
# [2] = tested on: Arabidopsis thaliana; test: Inhibition of Arabidopsis thaliana AHAS catalytic subunit using pyruvate as substrate at 100 uM measured after 30 mins by colorimetric method relative to control; outline: as §1
# [3] = tested on: Candida albicans; test: Antifungal activity against Candida albicans SC5314 grown in RPMI 1640 medium incubated for 24 hrs by microdilution method; assay type: functional; conditions: SC5314, 24 h
# Outline: (§2)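 C. albicans standard strain SC5314 and clinical isolates g5 and 17# tested by broth microdilution in YNB or RPMI 1640 medium. Plates incubated at 35 °C for up to 72 h, with visual readings taken at 24 h. MIC taken as the lowest concentration preventing visible growth.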
# [4] = tested on: Tobacco mosaic virus; test: Antiviral activity against Tobacco mosaic virus inoculated in Nicotiana tabacum leaves assessed as passivation by measuring local lesion numbers at 100 mg/l pre-incubated with virus for 30 mins followed by inoculation and measured up to 4 days; assay type: functional
# Outline: (§3)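 Passivation assay: TMV mixed with an equal volume of compound solution for 30 min, then rubbed onto the left half of N. tabacum L. leaves. The right half received virus mixed with solvent as control. Local lesions counted 3–4 days after inoculation. Compounds tested at 500 or 100 mg/L.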
# [5] = tested on: Arabidopsis thaliana; test: Inhibition of Arabidopsis thaliana AHAS catalytic subunit using pyruvate as substrate at 10 uM measured after 30 mins by colorimetric method relative to control; outline: as §1
# [6] = tested on: Brassica rapa subsp. oleifera; test: Herbicidal activity against Brassica campestris L assessed as inhibition of rape root growth at 10 mg/l root growth incubated for 48 hrs relative to control; assay type: functional
# Outline: (§4)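 Rape seeds soaked in distilled water for 4 h, then placed on filter paper wetted with inhibitor solution, 15 seeds per 6-cm dish. Germinated in the dark at 28 °C for 48 h. Mean length of 10 roots per plate measured.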
# [7] = tested on: Tobacco mosaic virus; test: Antiviral activity against Tobacco mosaic virus inoculated in Nicotiana tabacum leaves assessed as passivation by measuring local lesion numbers at 500 mg/l pre-incubated with virus for 30 mins followed by inoculation and measured up to 4 days; assay type: functional; outline: as §3
# [8] = tested on: Fusarium fujikuroi; test: Antifungal activity against Gibberella fujikuroi assessed as reduction in growth at 50 mg/l by mycelium growth rate method relative to control; assay type: functional
# Outline: (§5)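 Mycelium growth rate method against S. sclerotiorum, P. capsici, P. piricola, R. cerealis, W. anthracnose and R. bakanae. Each compound tested at 50 mg/L, with chlorothalonil and PTB as controls. Relative inhibitory ratio (%) calculated from mycelial growth.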
# [9] = tested on: Phytophthora capsici; test: Antifungal activity against Phytophthora capsici assessed as reduction in growth at 50 mg/l by mycelium growth rate method relative to control; assay type: functional; outline: as §5
# [10] = tested on: Candida albicans; test: Antifungal activity against Candida albicans SC5314 grown in YNB medium incubated for 24 hrs by microdilution method; assay type: functional; conditions: SC5314, 24 h; outline: as §2
# [11] = tested on: Candida albicans; test: Antifungal activity against Candida albicans isolate 17 grown in RPMI 1640 medium incubated for 24 hrs by microdilution method; assay type: functional; conditions: isolate 17, 24 h; outline: as §2
# [12] = tested on: Candida albicans; test: Antifungal activity against Candida albicans isolate g5 grown in YNB medium incubated for 24 hrs by microdilution method; assay type: functional; conditions: isolate g5, 24 h; outline: as §2
# [13] = tested on: Candida albicans; test: Antifungal activity against Candida albicans isolate 17 grown in YNB medium incubated for 24 hrs by microdilution method; assay type: functional; conditions: isolate 17, 24 h; outline: as §2
# [14] = tested on: Severe acute respiratory syndrome-related coronavirus; test: Inhibition of SARS coronavirus M protease using AVLQSGFRKK as substrate at 20 uM by FRET assay relative to control
# Outline: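 Purified SARS-CoV Mpro assayed by FRET. Protein, compound and substrate were preheated at 37 °C and oscillated. Fluorescence (ex 320/em 405 nm) was read every 5 s for 200 reads.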
# [15] = tested on: Ceratobasidium cereale; test: Antifungal activity against Rhizoctonia cerealis assessed as reduction in growth at 50 mg/l by mycelium growth rate method relative to control; assay type: functional; outline: as §5
# [16] = tested on: Brassica rapa subsp. oleifera; test: Herbicidal activity against Brassica campestris L assessed as inhibition of rape root growth at 100 mg/l root growth incubated for 48 hrs relative to control; assay type: functional; outline: as §4
# [17] = tested on: Candida albicans; test: Antifungal activity against Candida albicans isolate g5 grown in RPMI 1640 medium incubated for 24 hrs by microdilution method; assay type: functional; conditions: isolate g5, 24 h; outline: as §2
# [18] = tested on: Candida albicans; test: Inhibition of Candida albicans AHAS catalytic subunit at 100 uM using pyruvate as substrate measured after 30 mins by colorimetric method relative to control; outline: as §1
# [19] = tested on: Botryosphaeria berengeriana; test: Antifungal activity against Physalospora pyricola assessed as reduction in growth at 50 mg/l by mycelium growth rate method relative to control; assay type: functional; outline: as §5
# [20] = tested on: Sclerotinia sclerotiorum; test: Antifungal activity against Sclerotinia sclerotiorum assessed as reduction in growth at 50 mg/l by mycelium growth rate method relative to control; assay type: functional; outline: as §5
# [21] = tested on: Mythimna separata; test: Insecticidal activity against Mythimna separata assessed as larval mortality at 600 mg/l by leaf-dip method; assay type: functional
# [22] = tested on: Colletotrichum; test: Antifungal activity against Colletotrichum (W. anthracnose) assessed as reduction in growth at 50 mg/l by mycelium growth rate method relative to control; assay type: functional; outline: as §5
Structure (SMILES),inhibition [1],inhibition [2],MIC [3],inhibition [5],inhibition (INH) [6],inhibition at 500 µg/mL [7],inhibition at 50 µg/mL [8],inhibition at 50 µg/mL [9],MIC [10],MIC [11],MIC [12],MIC [13],inhibition [14],inhibition at 50 µg/mL [15],inhibition (INH) [16],MIC [17],inhibition [18],inhibition at 50 µg/mL [19],inhibition at 50 µg/mL [20],mortality at 600 µg/mL [21],also measured
COc1nc(OC)nc(Sc2ccc(C#N)cc2Cl)n1,65.4%,89.6%,> 100 µg/mL,43.2%,28.4%,29.6%,42.4%,8.3%,> 100 µg/mL,> 100 µg/mL,> 100 µg/mL,> 100 µg/mL,12.8%,54.8%,60.3%,> 100 µg/mL,73.6%,60.9%,36.1%,30%,inhibition [4]: inactive; inhibition at 50 µg/mL [22]: 33.3%
COc1nc(OC)nc(Sc2ccc(C(=O)O)c(C(F)(F)F)c2)n1,8.6%,75.5%,> 100 µg/mL,21.8%,4%,42.3%,36.4%,8.3%,> 100 µg/mL,> 100 µg/mL,> 100 µg/mL,> 100 µg/mL,22.2%,38.1%,16.5%,> 100 µg/mL,21.2%,43.8%,75%,80%,inhibition at 100 µg/mL [4]: 6.2%; inhibition at 50 µg/mL [22]: 16.7%
COc1nc(OC)nc(Sc2ccc(C(=O)O)cc2Br)n1,50.1%,30%,> 100 µg/mL,22.4%,0%,21.4%,57.6%,41.7%,> 100 µg/mL,> 100 µg/mL,> 100 µg/mL,> 100 µg/mL,25%,58.3%,34.3%,> 100 µg/mL,92.4%,46.9%,77.8%,10%,inhibition [4]: inactive; inhibition at 50 µg/mL [22]: 35.7%
COc1nc(OC)nc(Sc2ccc(C(=O)O)cc2Cl)n1,25.6%,15.3%,> 100 µg/mL,12.6%,0%,0%,27.3%,58.3%,100 µg/mL,> 100 µg/mL,100 µg/mL,25 µg/mL,25.5%,59.5%,58.2%,> 100 µg/mL,73%,42.2%,69.4%,20%,inhibition [4]: inactive; inhibition at 50 µg/mL [22]: 16.7%
COc1nc(OC)nc(Sc2cccc(Cl)c2C#N)n1,38.9%,79.3%,> 100 µg/mL,19.8%,0%,0%,21.2%,33.3%,> 100 µg/mL,> 100 µg/mL,> 100 µg/mL,> 100 µg/mL,76.6%,27.4%,17.4%,> 100 µg/mL,59.5%,51.6%,50%,5%,inhibition [4]: inactive; inhibition at 50 µg/mL [22]: 40.5%
COc1nc(OC)nc(Sc2ccc(F)cc2C(=O)O)n1,56.1%,68.6%,> 100 µg/mL,3.3%,1.6%,0%,30.3%,16.7%,> 100 µg/mL,100 µg/mL,> 100 µg/mL,50 µg/mL,94.5%,57.1%,33.3%,> 100 µg/mL,77.6%,45.3%,55.6%,80%,inhibition [4]: inactive; inhibition at 50 µg/mL [22]: 19%
COc1nc(OC)nc(Sc2ccc(Cl)cc2C#N)n1,52.1%,71.3%,> 100 µg/mL,44.9%,0%,0%,33.3%,16.7%,> 100 µg/mL,> 100 µg/mL,> 100 µg/mL,> 100 µg/mL,85.1%,45.2%,16.6%,> 100 µg/mL,79.9%,71.9%,27.8%,0%,inhibition [4]: inactive; inhibition at 50 µg/mL [22]: 23.8%
COc1nc(OC)nc(Sc2ccc(C#N)cc2F)n1,55.7%,63.3%,100 µg/mL,42.9%,41.8%,0%,27.3%,16.7%,6.25 µg/mL,100 µg/mL,12.5 µg/mL,6.25 µg/mL,49.7%,58.3%,54.2%,100 µg/mL,85.4%,54.7%,13.9%,0%,inhibition [4]: inactive; inhibition at 50 µg/mL [22]: 23.8%
COc1nc(OC)nc(Sc2ccc(Cl)cc2C(=O)O)n1,39.3%,59.6%,> 100 µg/mL,5.5%,0%,0%,0%,8.3%,> 100 µg/mL,> 100 µg/mL,> 100 µg/mL,> 100 µg/mL,24.2%,52.4%,24.2%,> 100 µg/mL,68.8%,40.6%,61.1%,40%,inhibition [4]: inactive; inhibition at 50 µg/mL [22]: 16.7%
COc1nc(OC)nc(Sc2cccc(F)c2C#N)n1,46.3%,86.5%,100 µg/mL,34.5%,2.2%,0%,24.2%,33.3%,6.25 µg/mL,100 µg/mL,12.5 µg/mL,3.12 µg/mL,90.8%,52.4%,26.2%,100 µg/mL,70.4%,45.3%,63.9%,20%,inhibition [4]: inactive; inhibition at 50 µg/mL [22]: 42.9%
